Laboratory results: ChEMBL document CHEMBL4196207, “Medermycin-Type Naphthoquinones from the Marine-Derived Streptomyces sp. XMA39” (J Nat Prod, 2018)
≈ marks a conversion by molar mass, not a printed value. Positions of bridges follow the written chain, without caps; N, C: chain ends. Non-standard residues stand in square brackets, D forms with d. Residues, ends and D or L forms follow the SMILES beside them. *: point of attachment. Octanoyl(6-Me) = CCC(C)CCCCC(=O)*; Dab = NCC[C@H](N)C(=O)O

Columns and labels:
PC-3 = test: Cytotoxicity against human PC3 cells after 72 hrs by SRB assay; assay type: functional, cell-based; conditions: PC-3, 72 h
Procedure, shortened: (§1)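 SRB assay. Cells were seeded 24 h, then given a range of compound concentrations for 72 h at 37 °C. Fixed with cold 10% TCA for 2 h at 4 °C, washed, stained with 0.4% SRB, rinsed with 1% acetic acid, and dye dissolved in 10 mM Tris. OD read at 515 nm. IC50 by the Reed–Muench method.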

HCT-116 = test: Cytotoxicity against human HCT116 cells after 72 hrs by SRB assay; assay type: functional, cell-based; conditions: HCT-116, 72 h; procedure, shortened: as §1
[1] = biological target: Rho-associated protein kinase 2 (Homo sapiens, UniProt O75116); test: Inhibition of ROCK2 (unknown origin) using SKT S2 as substrate measured after 30 mins by HTRF assay
Rho-associated protein kinase 2, sequence (O75116 whole entry): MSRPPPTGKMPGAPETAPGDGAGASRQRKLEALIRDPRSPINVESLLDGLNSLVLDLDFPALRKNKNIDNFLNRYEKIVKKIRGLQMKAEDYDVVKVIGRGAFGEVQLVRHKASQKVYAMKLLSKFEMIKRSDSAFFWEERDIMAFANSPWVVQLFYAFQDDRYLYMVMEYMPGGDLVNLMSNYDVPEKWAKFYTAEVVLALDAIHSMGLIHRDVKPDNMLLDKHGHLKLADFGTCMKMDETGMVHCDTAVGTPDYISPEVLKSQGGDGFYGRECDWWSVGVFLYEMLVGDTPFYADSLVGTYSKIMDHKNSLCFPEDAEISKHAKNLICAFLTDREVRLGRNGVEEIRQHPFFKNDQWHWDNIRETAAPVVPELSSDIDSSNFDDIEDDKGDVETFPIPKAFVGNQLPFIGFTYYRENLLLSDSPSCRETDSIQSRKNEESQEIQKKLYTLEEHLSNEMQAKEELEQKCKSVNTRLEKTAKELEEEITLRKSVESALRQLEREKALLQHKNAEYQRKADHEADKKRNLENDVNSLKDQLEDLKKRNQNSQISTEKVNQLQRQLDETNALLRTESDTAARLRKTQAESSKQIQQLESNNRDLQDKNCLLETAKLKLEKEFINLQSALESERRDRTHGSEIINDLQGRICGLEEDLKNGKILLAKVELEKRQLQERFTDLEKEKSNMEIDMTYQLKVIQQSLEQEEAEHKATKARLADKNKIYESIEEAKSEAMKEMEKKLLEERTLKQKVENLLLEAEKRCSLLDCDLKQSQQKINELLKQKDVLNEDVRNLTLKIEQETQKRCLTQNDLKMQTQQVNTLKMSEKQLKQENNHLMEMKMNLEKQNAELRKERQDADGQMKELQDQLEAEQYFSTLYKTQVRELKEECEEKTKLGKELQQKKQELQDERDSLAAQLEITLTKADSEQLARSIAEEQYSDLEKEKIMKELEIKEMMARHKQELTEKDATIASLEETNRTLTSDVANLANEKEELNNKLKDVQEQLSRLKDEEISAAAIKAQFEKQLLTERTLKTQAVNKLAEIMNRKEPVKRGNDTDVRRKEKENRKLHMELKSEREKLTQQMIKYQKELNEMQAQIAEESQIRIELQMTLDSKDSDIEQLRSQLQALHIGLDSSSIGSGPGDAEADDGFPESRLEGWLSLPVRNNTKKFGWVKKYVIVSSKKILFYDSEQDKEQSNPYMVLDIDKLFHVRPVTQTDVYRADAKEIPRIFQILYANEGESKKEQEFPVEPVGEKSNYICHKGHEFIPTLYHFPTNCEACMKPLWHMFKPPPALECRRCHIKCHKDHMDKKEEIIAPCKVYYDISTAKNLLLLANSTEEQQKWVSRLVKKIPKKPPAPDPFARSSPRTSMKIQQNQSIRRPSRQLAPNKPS
Procedure, shortened: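 HTRF KinEASE format. Compound dilutions were added to a substrate/enzyme/ATP mixture and incubated 0.5 h at 37 °C. SA-XL665 and STK antibody–cryptate were then added, followed by 1 h at room temperature before HTRF read-out. Triplicate.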

Escherichia coli = test: Antimicrobial activity against Escherichia coli ATCC 25922 after 12 hrs by microdilution method; assay type: functional; conditions: ATCC 25922, 12 h
Procedure, shortened: (§2)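 Broth microdilution in 96-well plates. A 10 mg/mL DMSO stock was serially diluted in microbial cell suspension, 200 μL final. Plates were incubated at 37 °C for 12 h. MIC was read as the lowest concentration completely clear against a black background. Triplicate. E. coli strain ATCC 25922; C. albicans strain not specified.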

Staphylococcus aureus = test: Antimicrobial activity against methicillin-resistant Staphylococcus aureus ATCC 43300 after 12 hrs by microdilution method; assay type: functional; conditions: ATCC 43300, 12 h
Procedure, shortened: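 Broth microdilution. Compound stock of 10 mg/mL in DMSO was serially diluted with microbial cell suspension to a series of concentrations in 96-well plates. Plates were incubated at 37 °C for 12 h. MIC is the lowest concentration that stays completely clear against a black background. Vancomycin served as positive control. Tests were run in triplicate.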

Candida albicans = test: Antimicrobial activity against Candida albicans after 12 hrs by microdilution method; assay type: functional; procedure, shortened: as §2

| SMILES | IC50 (PC-3) [µM] | IC50 (HCT-116) [µM] | IC50 [1] [µM] | MIC (Escherichia coli) [µg/mL] | MIC (Staphylococcus aureus) [µg/mL] | MIC (Candida albicans) [µg/mL] |
| --- | --- | --- | --- | --- | --- | --- |
| COC(=O)C[C@H]1O[C@H](C)c2c(oc(=O)c3ccc([C@H]4C[C@@H](N(C)C)[C@H](O)[C@@H](C)O4)c(O)c3c2=O)[C@H]1O | > 40 | > 40 | > 20 | 10 (≈ 19.8 µM) | 15 (≈ 29.7 µM) | 10 (≈ 19.8 µM) |
| CCC(C)CCCCC(=O)N[C@@H](CCN)C(=O)N[C@H](C(=O)N[C@@H](CCN)C(=O)N[C@H]1CCNC(=O)[C@H]([C@@H](C)O)NC(=O)[C@H](CCN)NC(=O)[C@H](CCN)NC(=O)[C@H](CC(C)C)NC(=O)[C@@H](Cc2ccccc2)NC(=O)[C@H](CCN)NC1=O)[C@@H](C)O (some centres not stated) ({Octanoyl(6-Me)}-[Dab]T[Dab][Dab][Dab][dF]L[Dab][Dab]T; lactam 4-C) |  |  |  | 2 (≈ 1.66 µM) |  |  |
| COC(=O)C[C@@H]1C[C@@]2(O)C(=O)c3ccc([C@H]4C[C@@H](N(C)C)[C@H](O)[C@@H](C)O4)c(O)c3C(=O)[C@]2(O)[C@@H](C)O1 | 16 | 4.4 | > 20 | 5 (≈ 9.85 µM) | 6 (≈ 11.8 µM) | 9 (≈ 17.7 µM) |
| C[C@@H]1[C@H](O)[C@@H](C)/C=C/C=C/C=C/C=C/C=C/C=C/C=C/[C@H](O[C@@H]2O[C@H](C)[C@@H](O)[C@H](N)[C@@H]2O)C[C@@H]2O[C@](O)(C[C@@H](O)C[C@@H](O)[C@H](O)CC[C@@H](O)C[C@@H](O)CC(=O)O[C@H]1C)C[C@H](O)[C@H]2C(=O)O [AMPHOTERICIN B] |  |  |  |  |  | 2 (≈ 2.16 µM) |
| COC(=O)C[C@H]1OC(C)=C2C(=O)c3c(ccc([C@H]4C[C@@H](N(C)C)[C@H](O)[C@@H](C)O4)c3O)C(=O)C2=C1O | 19 | 2.9 | 9 | 4 (≈ 8.21 µM) | 3 (≈ 6.15 µM) | 6 (≈ 12.3 µM) |
| C[C@H]1O[C@@H]2CC(=O)O[C@@H]2C2=C1C(=O)c1c(ccc([C@H]3C[C@@H](N(C)C)[C@H](O)[C@@H](C)O3)c1O)C2=O [LACTOQUINOMYCIN] | 0.015 | 0.043 | 0.011 | 2 (≈ 4.37 µM) | 0.25 (≈ 0.546 µM) | 5 (≈ 10.9 µM) |
| C[C@H]1O[C@@H]2CC(=O)O[C@@H]2c2oc(=O)c3ccc([C@H]4C[C@@H](N(C)C)[C@H](O)[C@@H](C)O4)c(O)c3c(=O)c21 | > 40 | > 40 | > 20 | 8 (≈ 16.9 µM) | 12 (≈ 25.3 µM) | 7 (≈ 14.8 µM) |
